Common to all, as to assay type: functional, cell-based
Experiment [1] has as its system A549. Nature of the experiment: Cytotoxicity against human A549 cells after 72 hrs by alamar blue assay. To be noted: A549, 72 h. A digest of the protocol:
(§1)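 Cells seeded at 800–1000 per well (20–25 cells/µL) and left overnight to attach. Compounds were diluted serially from 10 mM DMSO stocks and tested at 8 final concentrations, 50 to 0.39 µM, in triplicate for 72 h. Vehicle control was 0.5% DMSO. Alamar blue was added to 10% final and fluorescence read after 4 h (ex 530, em 560 nm). Viability was expressed as percent of vehicle, and IC50 taken as 50% kill versus control.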

Experiment [2] concerns NCI-H157. Nature of the experiment: Cytotoxicity against human NCI-H157 cells after 72 hrs by alamar blue assay. Particulars: NCI-H157, 72 h. A digest of the protocol: as §1
Experiment [3] has as its system NCI-H460. Briefly: Cytotoxicity against human H460 cells after 72 hrs by alamar blue assay. Particulars: NCI-H460, 72 h. A digest of the protocol:
as §1

The subject of experiment [4] is NCI-H1792. Nature of the experiment: Cytotoxicity against human NCI-H1792 cells after 72 hrs by alamar blue assay. To be noted: NCI-H1792, 72 h. A digest of the protocol: as §1
Experiment [5] can be described thus: Cytotoxicity against human H266 cells after 72 hrs by alamar blue assay. To be noted: H266, 72 h. A digest of the protocol:
as §1

The subject of experiment [6] is HOP-62. Nature of the experiment: Cytotoxicity against human HOP62 cells after 72 hrs by alamar blue assay. To be noted: HOP-62, 72 h. The gist of the method: as §1
Experiment [7] has as its system NCI-H1299. Nature of the experiment: Cytotoxicity against human NCI-H1299 cells after 72 hrs by alamar blue assay. To be noted: NCI-H1299, 72 h. The gist of the method:
as §1

Experiment [8] is described as follows: Cytotoxicity against human 292G cells after 72 hrs by alamar blue assay. A digest of the protocol:
as §1

The test system of experiment [9] is Calu-1. Nature of the experiment: Cytotoxicity against human Calu1 cells after 72 hrs by alamar blue assay. To be noted: Calu-1, 72 h. The gist of the method:
as §1

Experiment [10] deals with LOX IMVI. Briefly: Cytotoxicity against human LOXIMVI cells after 72 hrs by alamar blue assay. The gist of the method:
as §1

In experiment [11] the test system is M14. Nature of the experiment: Cytotoxicity against human M14 cells after 72 hrs by alamar blue assay. Particulars: M14, 72 h. A digest of the protocol:
as §1

Experiment [12] deals with HeLa. Briefly: Cytotoxicity against human HeLa cells after 72 hrs by alamar blue assay. A digest of the protocol: as §1
The nature of experiment [13]: Cytotoxicity against human M4E cells after 72 hrs by alamar blue assay. A digest of the protocol:
as §1

Experiment [14] in a line: Cytotoxicity against human SKBR cells after 72 hrs by alamar blue assay. The gist of the method:
as §1

Some results are limits rather than exact numbers.

In the case of `COc1cc(/C=C/C(=O)OCC(C)C)ccc1O`, the half-inhibitory concentration (IC50) in experiment [1] is 34.6 µM; in [2], 28.3 µM; in experiment [3], above 50 µM; in [4] it was above 50 µM; in experiment [5] it was 35.7 µM; in experiment [6] it was above 50 µM. The IC50 in experiment [7] is 38 µM; in [8], above 50 µM; in experiment [9], above 50 µM; in [10], above 50 µM; in experiment [11] it was above 50 µM; in [12], 28.7 µM. Further, the 50% inhibitory concentration (IC50) in experiment [13] is above 50 µM; in experiment [14] it was 44.8 µM.

As to `COc1cc(/C=C/C(=O)OCCOc2no[n+]([O-])c2S(=O)(=O)c2ccccc2)ccc1O`, the concentration for half-maximal inhibition (IC50) in experiment [1], in experiment [2], in experiment [3], in experiment [4], in experiment [5] and in experiment [6] was above 50 µM each time. For the same molecule, the concentration for half-maximal inhibition (IC50) in experiment [7], in experiment [8], in [9], in experiment [10], in experiment [11] and in experiment [12] was above 50 µM in each case. For the same molecule, the IC50 in experiment [13] and in [14] was above 50 µM each time.

For the molecule `CCOC(=O)/C=C/c1ccc(O)c(OC)c1` [ETHYL FERULATE], the IC50 in experiment [1] is 12.5 µM; in experiment [2] it was 32.3 µM; in experiment [3], 29.1 µM; in experiment [4], 25.6 µM; in experiment [5], 28.1 µM; in experiment [6], 26.8 µM. Besides, the IC50 was 36.8 µM in experiment [7]; 32 µM in experiment [8]; above 50 µM in [9]; above 50 µM in experiment [10]; above 50 µM in [11]; 2.13 µM in experiment [12]. The half-inhibitory concentration (IC50) in experiment [13] is 33.4 µM; in experiment [14] it was 24.9 µM.

For `CCCOC(=O)/C=C/c1ccc(O)c(OC)c1`, the IC50 in experiment [1] turned out to be 15.6 µM; in [2] it was 15.2 µM; in [3], 25.2 µM; in experiment [4], 34.1 µM; in [5] it was 20.4 µM; in [6] it was 22.4 µM. For the same molecule, the 50% inhibitory concentration (IC50) in [7] was determined as 40.3 µM; in [8], 35.9 µM; in experiment [9], 48.9 µM; in experiment [10], 15.2 µM; in experiment [11] it was 28.1 µM; in experiment [12], 5.62 µM. For the same molecule, the IC50 is 18.5 µM in experiment [13] and 24.5 µM in experiment [14].

Consider `O=C(/C=C/c1ccc(OCCCCCO[N+](=O)[O-])c(O)c1)OCCCCCO[N+](=O)[O-]`, for which the half-maximal inhibitory concentration (IC50) was 0.45 µM in experiment [1]; above 50 µM in experiment [2]; above 50 µM in experiment [3]; above 50 µM in [4]; above 50 µM in experiment [5]; above 50 µM in experiment [6]. The IC50 in [7] is above 50 µM; in [8], above 50 µM; in experiment [9], above 50 µM; in experiment [10] it was 7.23 µM; in [11], above 50 µM; in experiment [12], 5.73 µM. In addition, the 50% inhibitory concentration (IC50) is above 50 µM in experiment [13] and 2.71 µM in experiment [14].

On to `COc1cc(/C=C/C(=O)OCc2ccc(OCc3c(-c4ccccc4)no[n+]3[O-])cc2)ccc1O`, for which the IC50 in experiment [1] was 17.2 µM; in experiment [2] it was above 50 µM; in [3], 44.2 µM; in experiment [4], above 50 µM; in experiment [5], above 50 µM; in [6], above 50 µM. Moreover, the concentration for half-maximal inhibition (IC50) in experiment [7], in experiment [8], in experiment [9], in experiment [10], in [11] and in experiment [12] was above 50 µM in each case. The half-maximal inhibitory concentration (IC50) in [13] is above 50 µM; in experiment [14] it was 11.7 µM.

Values taken from ChEMBL document CHEMBL2086326, “Biological activity evaluation and structure-activity relationships analysis of ferulic acid and caffeic acid derivatives for anticancer” (Bioorg Med Chem Lett, 2012).
